Results published in ChEMBL document CHEMBL1255358, “Relation between genetic markers of drug resistance and susceptibility profile of clinical Neisseria gonorrhoeae strains” (2008).

What was measured:
Format in all cases: functional
Neisseria gonorrhoeae [1] = assay: Antimicrobial activity against Neisseria gonorrhoeae obtained from patient with uncomplicated gonorrhea assessed as incidence of resistant isolates by agar dilution method
Outline: (§1)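 Clinical isolates shipped frozen on dry ice to a central lab, recovered from cryobeads onto GC agar and subcultured once. MICs were determined by agar dilution on GC agar supplemented with PolyViteX, with strain ATCC 49226 as control. Isolates were classed susceptible, intermediate or resistant by current CLSI criteria. Genotypes were assigned by PCR, and by minisequencing with MALDI-TOF mass spectrometry.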

Neisseria gonorrhoeae [2] = assay: Antimicrobial activity against Neisseria gonorrhoeae obtained from patient with uncomplicated gonorrhea expressing penA mutant gene assessed as incidence of resistant isolates by agar dilution method; outline: as §1
Neisseria gonorrhoeae [3] = assay: Antimicrobial activity against Neisseria gonorrhoeae obtained from patient with uncomplicated gonorrhea expressing mtrR mutant gene assessed as incidence of resistant isolates by agar dilution method; outline: as §1
Neisseria gonorrhoeae [4] = assay: Antimicrobial activity against Neisseria gonorrhoeae obtained from patient with uncomplicated gonorrhea expressing penB mutant gene assessed as incidence of resistant isolates by agar dilution method; outline: as §1
Neisseria gonorrhoeae [5] = assay: Antimicrobial activity against Neisseria gonorrhoeae obtained from patient with uncomplicated gonorrhea expressing penA and penB mutant gene assessed as incidence of resistant isolates by agar dilution method; outline: as §1
Neisseria gonorrhoeae [6] = assay: Antimicrobial activity against Neisseria gonorrhoeae obtained from patient with uncomplicated gonorrhea expressing penA and mtrR mutant gene assessed as incidence of resistant isolates by agar dilution method; outline: as §1
Neisseria gonorrhoeae [7] = assay: Antimicrobial activity against Neisseria gonorrhoeae obtained from patient with uncomplicated gonorrhea expressing penA, penB and mtrR mutant gene assessed as incidence of resistant isolates by agar dilution method; outline: as §1
Neisseria gonorrhoeae [8] = assay: Antimicrobial activity against Neisseria gonorrhoeae obtained from patient with uncomplicated gonorrhea expressing penA and ponA mutant gene assessed as incidence of resistant isolates by agar dilution method; outline: as §1
Neisseria gonorrhoeae [9] = assay: Antimicrobial activity against Neisseria gonorrhoeae obtained from patient with uncomplicated gonorrhea expressing penA, ponA and mtrR mutant gene assessed as incidence of resistant isolates by agar dilution method; outline: as §1
Neisseria gonorrhoeae [10] = assay: Antimicrobial activity against Neisseria gonorrhoeae obtained from patient with uncomplicated gonorrhea expressing penA, penB and ponA mutant gene assessed as incidence of resistant isolates by agar dilution method; outline: as §1
Neisseria gonorrhoeae [11] = assay: Antimicrobial activity against Neisseria gonorrhoeae obtained from patient with uncomplicated gonorrhea expressing penA, penB, ponA and mtrR mutant gene assessed as incidence of resistant isolates by agar dilution method; outline: as §1
Neisseria gonorrhoeae [12] = assay: Antimicrobial activity against Neisseria gonorrhoeae obtained from patient with uncomplicated gonorrhea expressing beta-lactamase TEM-1 mutant gene assessed as incidence of resistant isolates by agar dilution method; outline: as §1
Neisseria gonorrhoeae [13] = assay: Antimicrobial activity against Neisseria gonorrhoeae obtained from patient with uncomplicated gonorrhea assessed as incidence of susceptible isolates by agar dilution method
Outline: (§2)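 Agar dilution MICs on GC agar supplemented with PolyViteX, tested against penicillin, tetracycline and fluoroquinolones. Clinical isolates were shipped frozen on dry ice to a central laboratory, recovered from cryobeads on GC agar plates and subcultured once before testing. Strain ATCC 49226 served as the control. Isolates were classed susceptible, intermediate or resistant using current CLSI interpretive criteria.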

Neisseria gonorrhoeae [14] = assay: Antimicrobial activity against Neisseria gonorrhoeae obtained from patient with uncomplicated gonorrhea expressing penA mutant gene assessed as incidence of susceptible isolates by agar dilution method; outline: as §1
Neisseria gonorrhoeae [15] = assay: Antimicrobial activity against Neisseria gonorrhoeae obtained from patient with uncomplicated gonorrhea expressing mtrR mutant gene assessed as incidence of susceptible isolates by agar dilution method; outline: as §1
Neisseria gonorrhoeae [16] = assay: Antimicrobial activity against Neisseria gonorrhoeae obtained from patient with uncomplicated gonorrhea expressing penB mutant gene assessed as incidence of susceptible isolates by agar dilution method
Outline: (§3)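 Clinical N. gonorrhoeae isolates were shipped frozen on dry ice and recovered from cryobeads on GC agar. They were subcultured once and then tested by agar dilution on GC agar with PolyViteX supplement, with ATCC 49226 as the control strain. Susceptible, intermediate or resistant status was set by CLSI criteria. Genotype came from PCR for blaTEM-1/tet(M) and from primer-extension minisequencing with MALDI-TOF detection of SNPs.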

Neisseria gonorrhoeae [17] = assay: Antimicrobial activity against Neisseria gonorrhoeae obtained from patient with uncomplicated gonorrhea expressing penA and penB mutant gene assessed as incidence of susceptible isolates by agar dilution method; outline: as §1
Neisseria gonorrhoeae [18] = assay: Antimicrobial activity against Neisseria gonorrhoeae obtained from patient with uncomplicated gonorrhea expressing penA and mtrR mutant gene assessed as incidence of susceptible isolates by agar dilution method; outline: as §1
Neisseria gonorrhoeae [19] = assay: Antimicrobial activity against Neisseria gonorrhoeae obtained from patient with uncomplicated gonorrhea expressing penA, penB and mtrR mutant gene assessed as incidence of susceptible isolates by agar dilution method; outline: as §1
Neisseria gonorrhoeae [20] = assay: Antimicrobial activity against Neisseria gonorrhoeae obtained from patient with uncomplicated gonorrhea expressing penA and ponA mutant gene assessed as incidence of susceptible isolates by agar dilution method; outline: as §1
Neisseria gonorrhoeae [21] = assay: Antimicrobial activity against Neisseria gonorrhoeae obtained from patient with uncomplicated gonorrhea expressing penA, ponA and mtrR mutant gene assessed as incidence of susceptible isolates by agar dilution method; outline: as §1
Neisseria gonorrhoeae [22] = assay: Antimicrobial activity against Neisseria gonorrhoeae obtained from patient with uncomplicated gonorrhea expressing penA, penB and ponA mutant gene assessed as incidence of susceptible isolates by agar dilution method; outline: as §1
Neisseria gonorrhoeae [23] = assay: Antimicrobial activity against Neisseria gonorrhoeae obtained from patient with uncomplicated gonorrhea expressing penA, penB, ponA and mtrR mutant gene assessed as incidence of susceptible isolates by agar dilution method; outline: as §1
Neisseria gonorrhoeae [24] = assay: Antimicrobial activity against Neisseria gonorrhoeae obtained from patient with uncomplicated gonorrhea expressing beta-lactamase TEM-1 mutant gene assessed as incidence of susceptible isolates by agar dilution method; outline: as §1
Neisseria gonorrhoeae [25] = assay: Antimicrobial activity against Neisseria gonorrhoeae obtained from patient with uncomplicated gonorrhea assessed as percentage intermediate isolates by agar dilution method; outline: as §2
Neisseria gonorrhoeae [26] = assay: Antimicrobial activity against Neisseria gonorrhoeae obtained from patient with uncomplicated gonorrhea expressing penA mutant gene assessed as percentage intermediate isolates by agar dilution method; outline: as §1
Neisseria gonorrhoeae [27] = assay: Antimicrobial activity against Neisseria gonorrhoeae obtained from patient with uncomplicated gonorrhea expressing mtrR mutant gene assessed as percentage intermediate isolates by agar dilution method; outline: as §1
Neisseria gonorrhoeae [28] = assay: Antimicrobial activity against Neisseria gonorrhoeae obtained from patient with uncomplicated gonorrhea expressing penB mutant gene assessed as percentage intermediate isolates by agar dilution method; outline: as §3
Neisseria gonorrhoeae [29] = assay: Antimicrobial activity against Neisseria gonorrhoeae obtained from patient with uncomplicated gonorrhea expressing penA and penB mutant gene assessed as percentage intermediate isolates by agar dilution method; outline: as §1
Neisseria gonorrhoeae [30] = assay: Antimicrobial activity against Neisseria gonorrhoeae obtained from patient with uncomplicated gonorrhea expressing penA and mtrR mutant gene assessed as percentage intermediate isolates by agar dilution method; outline: as §1
Neisseria gonorrhoeae [31] = assay: Antimicrobial activity against Neisseria gonorrhoeae obtained from patient with uncomplicated gonorrhea expressing penA, penB and mtrR mutant gene assessed as percentage intermediate isolates by agar dilution method; outline: as §1
Neisseria gonorrhoeae [32] = assay: Antimicrobial activity against Neisseria gonorrhoeae obtained from patient with uncomplicated gonorrhea expressing penA and ponA mutant gene assessed as percentage intermediate isolates by agar dilution method; outline: as §1
Neisseria gonorrhoeae [33] = assay: Antimicrobial activity against Neisseria gonorrhoeae obtained from patient with uncomplicated gonorrhea expressing penA, ponA and mtrR mutant gene assessed as percentage intermediate isolates by agar dilution method; outline: as §1
Neisseria gonorrhoeae [34] = assay: Antimicrobial activity against Neisseria gonorrhoeae obtained from patient with uncomplicated gonorrhea expressing penA, penB and ponA mutant gene assessed as percentage intermediate isolates by agar dilution method; outline: as §1
Neisseria gonorrhoeae [35] = assay: Antimicrobial activity against Neisseria gonorrhoeae obtained from patient with uncomplicated gonorrhea expressing penA, penB, ponA and mtrR mutant gene assessed as percentage intermediate isolates by agar dilution method; outline: as §1
Neisseria gonorrhoeae [36] = assay: Antimicrobial activity against Neisseria gonorrhoeae obtained from patient with uncomplicated gonorrhea expressing beta-lactamase TEM-1 mutant gene assessed as percentage intermediate isolates by agar dilution method; outline: as §1
Neisseria gonorrhoeae [37] = assay: Antimicrobial activity against Neisseria gonorrhoeae obtained from patient with uncomplicated gonorrhea expressing rpsJ and penB mutant gene assessed as percentage intermediate isolates by agar dilution method; outline: as §3
Neisseria gonorrhoeae [38] = assay: Antimicrobial activity against Neisseria gonorrhoeae obtained from patient with uncomplicated gonorrhea expressing rpsJ, penB and mtrR mutant gene assessed as percentage intermediate isolates by agar dilution method; outline: as §3
Neisseria gonorrhoeae [39] = assay: Antimicrobial activity against Neisseria gonorrhoeae obtained from patient with uncomplicated gonorrhea expressing tetM mutant gene in combination with variants of other gene loci assessed as percentage intermediate isolates by agar dilution method; outline: as §3
Neisseria gonorrhoeae [40] = assay: Antimicrobial activity against Neisseria gonorrhoeae obtained from patient with uncomplicated gonorrhea expressing rpsJ mutant gene assessed as incidence of resistant isolates by agar dilution method; outline: as §3
Neisseria gonorrhoeae [41] = assay: Antimicrobial activity against Neisseria gonorrhoeae obtained from patient with uncomplicated gonorrhea expressing rpsJ and mtrR mutant gene assessed as incidence of resistant isolates by agar dilution method; outline: as §3
Neisseria gonorrhoeae [42] = assay: Antimicrobial activity against Neisseria gonorrhoeae obtained from patient with uncomplicated gonorrhea expressing rpsJ and penB mutant gene assessed as incidence of resistant isolates by agar dilution method; outline: as §3
Neisseria gonorrhoeae [43] = assay: Antimicrobial activity against Neisseria gonorrhoeae obtained from patient with uncomplicated gonorrhea expressing rpsJ, penB and mtrR mutant gene assessed as incidence of resistant isolates by agar dilution method; outline: as §3
Neisseria gonorrhoeae [44] = assay: Antimicrobial activity against Neisseria gonorrhoeae obtained from patient with uncomplicated gonorrhea expressing tetM mutant gene in combination with variants of other gene loci assessed as incidence of resistant isolates by agar dilution method; outline: as §3
Neisseria gonorrhoeae [45] = assay: Antimicrobial activity against Neisseria gonorrhoeae obtained from patient with uncomplicated gonorrhea expressing rpsJ mutant gene assessed as incidence of susceptible isolates by agar dilution method; outline: as §3
Neisseria gonorrhoeae [46] = assay: Antimicrobial activity against Neisseria gonorrhoeae obtained from patient with uncomplicated gonorrhea expressing rpsJ and mtrR mutant gene assessed as incidence of susceptible isolates by agar dilution method; outline: as §3
Neisseria gonorrhoeae [47] = assay: Antimicrobial activity against Neisseria gonorrhoeae obtained from patient with uncomplicated gonorrhea expressing rpsJ and penB mutant gene assessed as incidence of susceptible isolates by agar dilution method; outline: as §3
Neisseria gonorrhoeae [48] = assay: Antimicrobial activity against Neisseria gonorrhoeae obtained from patient with uncomplicated gonorrhea expressing rpsJ, penB and mtrR mutant gene assessed as incidence of susceptible isolates by agar dilution method; outline: as §3
Neisseria gonorrhoeae [49] = assay: Antimicrobial activity against Neisseria gonorrhoeae obtained from patient with uncomplicated gonorrhea expressing tetM mutant gene in combination with variants of other gene loci assessed as incidence of susceptible isolates by agar dilution method; outline: as §3
Neisseria gonorrhoeae [50] = assay: Antimicrobial activity against Neisseria gonorrhoeae obtained from patient with uncomplicated gonorrhea expressing rpsJ mutant gene assessed as percentage intermediate isolates by agar dilution method; outline: as §3
Neisseria gonorrhoeae [51] = assay: Antimicrobial activity against Neisseria gonorrhoeae obtained from patient with uncomplicated gonorrhea expressing rpsJ and mtrR mutant gene assessed as percentage intermediate isolates by agar dilution method; outline: as §3

CC1(C)S[C@@H]2[C@H](NC(=O)Cc3ccccc3)C(=O)N2[C@H]1C(=O)O [PENICILLIN G]
Activity (Neisseria gonorrhoeae [1]): 0% | Activity (Neisseria gonorrhoeae [2]): 3.9% | Activity (Neisseria gonorrhoeae [3]): 0% | Activity (Neisseria gonorrhoeae [4]): 0% | Activity (Neisseria gonorrhoeae [5]): 0% | Activity (Neisseria gonorrhoeae [6]): 6.7% | Activity (Neisseria gonorrhoeae [7]): 0% | Activity (Neisseria gonorrhoeae [8]): 5.1% | Activity (Neisseria gonorrhoeae [9]): 8% | Activity (Neisseria gonorrhoeae [10]): 9.2% | Activity (Neisseria gonorrhoeae [11]): 17.3% | Activity (Neisseria gonorrhoeae [12]): 83.3% | Activity (Neisseria gonorrhoeae [13]): 90.7% | Activity (Neisseria gonorrhoeae [14]): 49% | Activity (Neisseria gonorrhoeae [15]): 100% | Activity (Neisseria gonorrhoeae [16]): 100% | Activity (Neisseria gonorrhoeae [17]): 28.6% | Activity (Neisseria gonorrhoeae [18]): 33.3% | Activity (Neisseria gonorrhoeae [19]): 50% | Activity (Neisseria gonorrhoeae [20]): 15.4% | Activity (Neisseria gonorrhoeae [21]): 9.7% | Activity (Neisseria gonorrhoeae [22]): 7.9% | Activity (Neisseria gonorrhoeae [23]): 11.3% | Activity (Neisseria gonorrhoeae [24]): 0% | Activity (Neisseria gonorrhoeae [25]): 9.3% | Activity (Neisseria gonorrhoeae [26]): 47.1% | Activity (Neisseria gonorrhoeae [27]): 0% | Activity (Neisseria gonorrhoeae [28]): 0% | Activity (Neisseria gonorrhoeae [29]): 71.4% | Activity (Neisseria gonorrhoeae [30]): 60% | Activity (Neisseria gonorrhoeae [31]): 50% | Activity (Neisseria gonorrhoeae [32]): 79.5% | Activity (Neisseria gonorrhoeae [33]): 82.3% | Activity (Neisseria gonorrhoeae [34]): 82.8% | Activity (Neisseria gonorrhoeae [35]): 71.4% | Activity (Neisseria gonorrhoeae [36]): 16.7%

O=C(O)c1cn(C2CC2)c2cc(N3CCNCC3)c(F)cc2c1=O [CIPROFLOXACIN]
Activity (Neisseria gonorrhoeae [1]): 0% | Activity (Neisseria gonorrhoeae [13]): 99.3% | Activity (Neisseria gonorrhoeae [25]): 0.7% | Activity (Neisseria gonorrhoeae [26]): 0%

CN(C)[C@@H]1C(O)=C(C(N)=O)C(=O)[C@@]2(O)C(O)=C3C(=O)c4c(O)cccc4[C@@](C)(O)[C@H]3C[C@@H]12 [TETRACYCLINE]
Activity (Neisseria gonorrhoeae [37]): 25.3% | Activity (Neisseria gonorrhoeae [38]): 23% | Activity (Neisseria gonorrhoeae [39]): 0% | Activity (Neisseria gonorrhoeae [1]): 0% | Activity (Neisseria gonorrhoeae [3]): 0% | Activity (Neisseria gonorrhoeae [40]): 18.7% | Activity (Neisseria gonorrhoeae [41]): 46.2% | Activity (Neisseria gonorrhoeae [42]): 54% | Activity (Neisseria gonorrhoeae [43]): 56.1% | Activity (Neisseria gonorrhoeae [44]): 100% | Activity (Neisseria gonorrhoeae [13]): 83.5% | Activity (Neisseria gonorrhoeae [15]): 100% | Activity (Neisseria gonorrhoeae [45]): 30.5% | Activity (Neisseria gonorrhoeae [46]): 26.9% | Activity (Neisseria gonorrhoeae [47]): 20.7% | Activity (Neisseria gonorrhoeae [48]): 20.9% | Activity (Neisseria gonorrhoeae [49]): 0% | Activity (Neisseria gonorrhoeae [25]): 16.5% | Activity (Neisseria gonorrhoeae [26]): 0% | Activity (Neisseria gonorrhoeae [27]): 0% | Activity (Neisseria gonorrhoeae [50]): 50.8% | Activity (Neisseria gonorrhoeae [51]): 26.9%
